# Laboratory results: ChEMBL document CHEMBL4725385, “Design and synthesis of β-strand-fixed peptides inhibiting aggregation of amyloid β-protein” (Bioorg Med Chem, 2020)
# Activity calls are given as the source filed them. No cut-off for these calls is given here. Peptide text beside a SMILES is read from it.
# What was measured:
# [1] = biological target: Amyloid-beta precursor protein (Homo sapiens) (UniProt P05067); experiment: Inhibition of HFIP-pretreated amyloid beta (1 to 42) (unknown origin) aggregation in PBS buffer at pH 7.4 at 40 uM incubated for 48 hrs by thioflavin-T fluorescence assay
# Procedure, shortened: (§1)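 Aβ42 pretreated with HFIP (1 mg/mL, 30 min RT, sonicated 5 min, dried to film), then diluted from 0.1% NH4OH stock to final 10 µM in PBS (50 mM sodium phosphate, 100 mM NaCl) with compound from DMSO stock (final 1% DMSO), pH 7.4. Incubated at 37 °C for 0–48 h. Aliquots were frozen at -80 °C, then mixed with 5.0 µM Th-T in 50 mM Gly-NaOH pH 8.5. Fluorescence read at ex 430/em 510 nm, buffer background subtracted; mean ± SD, n = 4.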
# SH-SY5Y [2] = experiment: Neuroprotective activity against amyloid beta (1 to 42 residues) induced cytotoxicity in human SH-SY5Y cells assessed as cell viability at 10 uM after 48 hrs by MTT assay; format: functional, cell-based
# Procedure, shortened: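 SH-SY5Y cells (ATCC) were grown in DMEM/F-12 with 10% FBS and penicillin/streptomycin at 37 °C, 5% CO2. Cells were plated at 2.0 × 10^4 per well and pre-incubated for 24 h. HFIP-treated Aβ42 (final 1 µM) and compound (final 10 µM) were added, with 0.5% DMSO and 0.01% NH4OH final. After 48 h, MTT (5 mg/mL stock) was added for 4 h, then DMSO was used for solubilization. Mean ± SD, n = 3.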
# [3] = biological target: Amyloid-beta precursor protein (Homo sapiens) (UniProt P05067); experiment: Inhibition of HFIP-pretreated amyloid beta (1 to 42) (unknown origin) aggregation in PBS buffer at pH 7.4 assessed as effect on fibril formation at 40 uM after 48 hrs by uranyl acetate staining based transmission electron microscopy
# Procedure, shortened: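 HFIP-treated Aβ42 (final 10 µM) was incubated with compound (final 40 µM) in PBS containing 1% DMSO, pH 7.4, at 37 °C for 48 h. Pellets were collected by centrifugation and resuspended in distilled water. They were left on formvar-coated copper grids for 5 min, negatively stained with 2% uranyl acetate and imaged by TEM.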
# [4] = biological target: Amyloid-beta precursor protein (Homo sapiens) (UniProt P05067); experiment: Inhibition of HFIP-pretreated amyloid beta (1 to 42) (unknown origin) aggregation in PBS buffer at pH 7.4 incubated for 48 hrs by thioflavin-T fluorescence assay; procedure, shortened: as §1
# SH-SY5Y [5] = experiment: Cytotoxicity against human SH-SY5Y cells assessed as reduction in cell viability at 10 uM measured after 48 hrs by MTT assay; format: cell-based
# Amyloid-beta precursor protein (Homo sapiens), sequence (P05067 whole entry): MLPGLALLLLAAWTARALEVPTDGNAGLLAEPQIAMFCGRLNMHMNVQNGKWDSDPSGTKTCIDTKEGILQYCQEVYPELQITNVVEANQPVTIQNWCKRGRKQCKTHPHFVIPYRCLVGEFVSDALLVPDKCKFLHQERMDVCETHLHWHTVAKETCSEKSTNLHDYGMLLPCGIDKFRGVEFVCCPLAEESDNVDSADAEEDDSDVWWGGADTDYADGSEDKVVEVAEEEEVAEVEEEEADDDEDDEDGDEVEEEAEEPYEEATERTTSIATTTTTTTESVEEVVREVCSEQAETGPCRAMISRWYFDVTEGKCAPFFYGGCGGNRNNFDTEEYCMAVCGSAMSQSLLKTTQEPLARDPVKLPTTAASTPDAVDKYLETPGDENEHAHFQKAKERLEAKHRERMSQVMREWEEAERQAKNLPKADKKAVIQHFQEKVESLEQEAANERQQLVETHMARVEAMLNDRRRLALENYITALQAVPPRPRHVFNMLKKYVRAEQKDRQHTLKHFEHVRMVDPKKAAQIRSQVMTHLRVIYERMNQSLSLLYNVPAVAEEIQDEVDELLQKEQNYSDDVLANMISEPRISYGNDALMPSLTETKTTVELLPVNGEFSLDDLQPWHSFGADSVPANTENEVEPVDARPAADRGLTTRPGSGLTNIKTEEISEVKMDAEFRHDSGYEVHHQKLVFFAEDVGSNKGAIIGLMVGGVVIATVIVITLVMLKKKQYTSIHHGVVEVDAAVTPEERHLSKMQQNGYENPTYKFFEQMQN
Structure (SMILES),inhibition [1],inhibition [3],inhibition [4],Activity (SH-SY5Y [2]),Activity (SH-SY5Y [5])
CC(C)C[C@H](N)C(=O)N1CCC[C@H]1C(=O)N[C@@H](Cc1ccccc1)C(=O)N[C@@H](Cc1ccccc1)C(=O)O (H-LPFF-OH),inactive,–,–,–,–
CC(C)[C@@H]1NC(=O)[C@@H](N)C/C=C/COc2ccc(cc2)C[C@@H](C(=O)N[C@@H](Cc2ccccc2)C(=O)N[C@@H](C)C(=O)O)NC1=O,inactive,inactive,–,inactive,–
CC(C)C[C@H](N)C(=O)N[C@H](C(=O)N[C@H]1Cc2ccc(cc2)OC/C=C/C[C@@H](C(=O)O)NC(=O)[C@H](Cc2ccccc2)NC1=O)C(C)C,inactive,inactive,–,inactive,–
COC(=O)[C@@H]1C/C=C/COc2ccc(cc2)C[C@H](NC(=O)OC(C)(C)C)C(=O)N[C@@H](CC(C)C)C(=O)N1,inactive,–,–,–,–

# The next lines start with results.
inhibition [1],inhibition [3],inhibition [4],Structure (SMILES),Activity (SH-SY5Y [2]),Activity (SH-SY5Y [5])
Active,inactive,–,C[C@H](NC(=O)[C@@H]1C/C=C/COc2ccc(cc2)C[C@H](NC(=O)[C@@H]2CCCN2)C(=O)N[C@@H](Cc2ccccc2)C(=O)N1)C(=O)O,inactive,–
–,inactive,Dose-dependent effect,CC(C)C[C@H](N)C(=O)N[C@H]1Cc2ccc(cc2)OC/C=C/C[C@@H](C(=O)N[C@@H](C)C(=O)O)NC(=O)[C@H](Cc2ccccc2)NC1=O,inactive,–
Active,inactive,–,O=C(O)C[C@H](NC(=O)[C@@H]1C/C=C/COc2ccc(cc2)C[C@H](NC(=O)[C@@H]2CCCN2)C(=O)N[C@@H](Cc2ccccc2)C(=O)N1)C(=O)O,inactive,–
–,inactive,Dose-dependent effect,CC(C)C[C@H](N)C(=O)N[C@H]1C/C=C/COc2ccc(cc2)C[C@@H](C(=O)N[C@@H](C)C(=O)O)NC(=O)[C@H](Cc2ccccc2)NC1=O,inactive,Toxic
Active,inactive,–,CC(C)C[C@H](N)C(=O)N[C@H]1Cc2ccc(cc2)OC/C=C/C[C@@H](C(=O)N[C@@H](CC(=O)O)C(=O)O)NC(=O)[C@H](Cc2ccccc2)NC1=O,inactive,–
